Test results reported in paper PMC8273112 (ACS Infectious Diseases, 2021).

Assays:
Leishmania donovani = details: read-out: in vitro IC50 Leishmania donovani; cited from earlier work
P. falciparum = details: cited from earlier work
[1] = test system: Plasmodium falciparum strain D6; test: SYBR Green growth inhibition assay, P. falciparum D6; type: cell-based; details: Plasmodium falciparum, D6, 72 h, read-out: IC50 D6
[2] = test system: Plasmodium falciparum strain Dd2; test: SYBR Green growth inhibition assay, P. falciparum Dd2; type: cell-based; details: Plasmodium falciparum, DD2, 72 h, read-out: IC50 Dd2
[3] = test system: P. falciparum strain Tm90–C2B; test: SYBR Green growth inhibition assay, P. falciparum Tm90-C2B; type: cell-based, Plasmodium falciparum; details: Plasmodium falciparum, TM90, 72 h, read-out: IC50 Tm90–C2B
Summary of the method: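 Human erythrocytes (≤28 days old), 2% hematocrit, asynchronous culture at 0.2% initial parasitemia, in RPMI-1640 with HEPES, hypoxanthine, glucose, glutamine and Albumax II. 2-fold serial dilution starting at 20 μM, quadruplicate. Incubated 72 h at 37 °C under 5% O2/5% CO2/90% N2. SYBR Green I dye-detergent added for at least 1 h in the dark; fluorescence read at 497/520 nm, normalized to untreated wells, plotted against log concentration.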

[4] = test system: P. falciparum A6 (SB1-A6); test: SYBR Green growth inhibition assay, P. falciparum A6; type: cell-based, Plasmodium falciparum; details: Plasmodium falciparum, 72 h, read-out: IC50 A6
Summary of the method: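 Asynchronous parasites grown in human erythrocytes in RPMI-1640 with HEPES, hypoxanthine and Albumax II under 5% O2/5% CO2/90% N2 at 37 °C. Test compound in 2-fold serial dilution from 20 μM, run in quadruplicate, at 2% hematocrit and 0.2% starting parasitemia for 72 h. SYBR Green I lysis dye added for ≥1 h in the dark. Fluorescence read at 497/520 nm, normalized to untreated wells and plotted against log concentration.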

HepG2 cytotoxicity assay = type: cell-based, human; details: human, HepG2 cells
Plasmodium yoelii [5] = test: Modified 4-day Peters test, murine malaria; type: in vivo, Plasmodium yoelii in mice; details: for P. yoelii ED50 / P. yoelii ED90: oral gavage days 1–4, parasitemia day 5, mice; for P. yoelii NRD (nonrecrudescence dose, cure dose): oral gavage up to 25 mg/kg/day, no parasites at day 30
[6] = Murine microsomal stability; type: in vitro ADME
Toxoplasma gondii = details: cited from earlier work
Babesia microti = details: oral; cited from earlier work
P. berghei = details: cited from earlier work
[7] = cited from earlier work
Plasmodium yoelii [8] = details: at any dose level; no reference given; cited from earlier work

Compound | IC50 (Leishmania donovani) | IC50 value against P. falciparum in vitro (P. falciparum) | IC50 [1] | IC50 [2] | IC50 [3] | IC50 [4] | IC50 at 24 h (HepG2 cytotoxicity assay) | P. yoelii ED50 (Plasmodium yoelii [5]) | P. yoelii ED90 (Plasmodium yoelii [5]) | P. yoelii NRD (nonrecrudescence dose, cure dose) (Plasmodium yoelii [5]) | murine microsomal stability, t1/2 ([6]; 1 μM, 0.5 mg/mL protein, 37 °C, 1 h, NADPH) | CLint scaled at 1 μM ([6]; mouse, pooled murine liver microsomes, pH 7.4) | half-life at 1 μM ([6]; mouse, pooled murine liver microsomes, pH 7.4, murine microsomal stability, t1/2, 1 μM, 0.5 mg/mL protein, 37 °C, 1 h, NADPH) | in vitro IC50 Toxoplasma gondii (Toxoplasma gondii) | murine in vivo nonrecrudescence dose Babesia microti (Babesia microti) | activity in vivo against P. berghei (P. berghei) | absorption [7] | cure in P. yoelii model (Plasmodium yoelii [8])
Cl.Cl.Cl.N=C(N)c1cccc(/C=N/N=C(\N)N/N=C/c2cccc(C(=N)N)c2)c1 [CGP 40215A] | 18000 nM | low micromolar | – | – | – | – | – | – | – | – | – | – | – | – | – | – | – | –
Cl.N#Cc1ccc(C=NNC(=N)NN=Cc2ccc(C#N)cc2)cc1 [Compound 22, 2,2′-Bis[(4-cyanophenyl)methylene]carbonimidic Dihydrazide Hydrochloride] | – | – | 58 nM | 166 nM | 312 nM | 76 nM | > 200000 nM | 2.7 mg/kg/day | 7.7 mg/kg/day | >25 mg/kg/day | – | – | – | – | – | – | – | –
Cl.N=C(NN=Cc1ccc(Cl)cc1)NN=Cc1ccc(Cl)cc1 [robenidine, 1,3-Bis(p-chlorobenzylideneamino)guanidine hydrochloride, reference compound] | – | – | 324 nM | 814 nM | 1320 nM | 410 nM | 30000 nM | 1.6 mg/kg/day | 4.9 mg/kg/day | >25 mg/kg/day | 2.6442 h | 34.4 mL/min/kg | > 2.5 h | 0.03 µg/mL | 100 mg/kg/day | moderate activity | poorly absorbed | –
CCN(CC)CCCC(C)Nc1ccnc2cc(Cl)ccc12 (stereo not drawn) [chloroquine, reference compound] | – | – | – | 70 nM | 297 nM | 16 nM | 181000 nM | – | – | – | – | – | – | – | – | – | – | not curative
